In the library only some 1.5% were active in any assay of this set; here they are far more common.
PPC-1+TRAIL kill: PPC-1 cancer cell killing with TRAIL present; cell killing (% activity), % at 4 µM or 5 µM; PPC-1 cells + TRAIL, ATPLite viability luminescence; 220,000 compounds, 0.41% hits;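 active = cell killing above 50% in the first pass at 4 µM, then a duplicate retest at 5 µM averaging 50% or more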;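 also: plate controls were cells with TRAIL plus DMSO for no effect and medium-only wells lacking cells for full effect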
FLuc act counter: firefly luciferase counter-screen for stimulation assays; P08659; AID 1027; activation factor at 10 µM; 200,000 tested, under 10 active; ATPlite luciferase biochemical, luminescence, 10 min; 0 = ATP-free wells, 1 = DMSO control;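 active = luciferase activation factor, scaled between plate controls, of at least 2 with compound at 10 µM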
Target sequence (P08659 whole entry, looked up): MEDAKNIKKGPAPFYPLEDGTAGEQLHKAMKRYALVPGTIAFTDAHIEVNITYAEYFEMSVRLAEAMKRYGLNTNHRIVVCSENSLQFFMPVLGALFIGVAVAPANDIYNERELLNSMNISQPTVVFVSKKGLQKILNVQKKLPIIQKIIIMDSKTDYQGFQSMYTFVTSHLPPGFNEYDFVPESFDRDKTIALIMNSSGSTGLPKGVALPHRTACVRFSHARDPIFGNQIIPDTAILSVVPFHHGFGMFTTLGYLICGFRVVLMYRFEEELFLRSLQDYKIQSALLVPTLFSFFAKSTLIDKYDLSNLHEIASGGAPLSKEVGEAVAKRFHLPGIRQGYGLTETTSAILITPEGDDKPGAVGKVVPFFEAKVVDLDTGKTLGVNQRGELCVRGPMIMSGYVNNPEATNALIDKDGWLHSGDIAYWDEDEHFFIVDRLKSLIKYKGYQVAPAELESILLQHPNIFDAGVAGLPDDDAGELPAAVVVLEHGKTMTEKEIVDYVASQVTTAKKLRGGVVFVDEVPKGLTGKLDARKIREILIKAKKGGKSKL
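System: luciferase plus luciferin reagent, cell-free; medium: PBS as buffer for the ATP substrate; dosing: test compounds dosed from 2 mM stocks in 100% DMSO; timing: 10 min post-reagent at room temperature; measured by: luminescence measurement of luciferase light output; evaluation: luciferase activation, seen as luminescence increase over controls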
TRAIL sens C8: caspase-8 TRAIL sensitization; NB7+C8 cells + TRAIL, ATPlite viability luminescence; inhibition (viability loss, TRAIL sensitization), % at 10 µM; 360,000 compounds, 1% hits;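 active = compounds causing at least 50% loss of cell viability in the single-dose screen, relative to plate controls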
FLuc inh counter: Photinus pyralis luciferase inhibition counter-screen | P08659 | ATPLite firefly luciferase biochemical luminescence, 10 min | inhibition, % at 10 µM | 200,000 compounds, 1.5% hits | AID 1006;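 active = inhibition above about 50% when tested at 10 µM, limit read from the data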
An asterisk follows results filed as active; x = not tested or not shown.

SMILES | PPC-1+TRAIL kill | FLuc act counter | TRAIL sens C8 | FLuc inh counter
C/C(=N/NC(=O)c1ccccn1)c1ccc(O)cc1 | 7 | x | 16 | x
COc1cc(/C=N/Nc2nc(Nc3ccccc3)nc(N3CCCCC3)n2)ccc1OCC(=O)O | 34 | 0.5 | 23 | 51*
N/C(=N\OC(=O)c1ccc2c(c1)OCO2)c1ccncc1 | 19 | x | 60* | x
Cc1nc2c(-c3ccccc3)c(C)nn2c(N)c1-c1ccccc1 | 19 | 0.3 | 44 | 68*
CC(C)C(NS(=O)(=O)c1ccccc1F)C(=O)OCC(=O)NCc1ccco1 (configuration not stated) | x | x | -8 | x
O=C(Nc1ccc2oc(=O)ccc2c1)c1cc2ccccc2o1 | 22 | 0.7 | 34 | 28
Cc1cccc(OCc2cc(-c3ccccc3)no2)c1C | x | x | 6 | x
O=C(Nc1cnn(C23CC4CC(CC(C4)C2)C3)c1)c1cnn2cccnc12 | 30 | 0.3 | 31 | 67*
Nc1n[nH]c(-c2ccc(F)cc2)n1 | -4 | 1 | 1 | -3
CC[C@@]1(C(=O)OC)N[C@H](CN(C)C(=O)c2ccc(C)cc2)[C@@H]2C(=O)N(C)C(=O)[C@@H]21 | x | x | 3 | x
Clc1nc(Cl)c2ncn(-c3ccccc3)c2n1 | x | x | 65* | x
O=c1cc(-c2cccc(F)c2)oc2ccccc12 | x | x | 13 | x
CC(=O)Nc1ccc(NC2=CC(=O)c3ccccc3C2=O)cc1 | x | x | 24 | x
O=c1[nH]c(Nc2nc3ccccc3o2)nc2c1CCCC2 | 49 | 0.3 | 55* | 70*
COc1ccc(C(=O)COC(=O)C2COc3ccccc3O2)cc1F (configuration not stated) | x | x | 7 | x
Oc1ccc(-c2csc(Nc3ncccn3)n2)cc1O | 35 | 0.5 | 48 | 53*
CC1(C)OC2C(CO)OC(n3cnc4c(=S)nc(N)[nH]c43)C2O1 (configuration not stated) | x | x | 11 | x
O=C1c2ccccc2C(=O)c2[nH]cnc21 | 31 | x | 5 | x
CCOC(=O)c1cnc2ccccc2c1Nc1cccc(C(=O)O)c1 | 5 | 0.1 | 5 | 86*
CCCC(=O)N1CCN(c2ccc(NC(=O)c3ccc([N+](=O)[O-])o3)cc2Cl)CC1 | 36 | 1 | 59* | -4
CN(C)c1ccc(C(=O)Nc2nc3c(s2)CCCC3)cc1 | 39 | 0.4 | 55* | 58*
CC(=O)N1CCc2c(sc(NC(=O)c3ccc([N+](=O)[O-])o3)c2C(N)=O)C1 | x | x | 62* | x
CC1=NC(=O)C(N=Nc2cccc(C(=O)O)c2)N1c1ccccc1 (configuration not stated) | 20 | 0.5 | 3 | 54*
COc1cccc(-c2cc(C(=O)Nc3cc(OC)c(OC)c(OC)c3)no2)c1 | 27 | 1.1 | -1 | -6
COc1cc(SC)ccc1C(=O)NNC(=O)c1cc(C)oc1C | x | x | 69* | x
SMILES | PPC-1+TRAIL kill | FLuc act counter | TRAIL sens C8 | FLuc inh counter
CCC(=O)Nc1ccc2c(c1)nc1n2CCSC1 | 18 | 1 | -8 | -3
Cn1cccc1/C=C1\Cc2ccccc2C1=O | -2 | 0.4 | 16 | 58*
Cc1cccc(NC(=O)c2onc3c2CCCC3)c1C | -4 | 0.7 | 21 | 30
C/C(=N/OC(=O)c1ccc(F)cc1)c1ccc(C)cc1 | 15 | 0.3 | -3 | 70*
O=C(CCl)Nc1ccccc1Sc1ccccc1 | 12 | 1 | 83* | -5
Cc1ccc(NC(=O)c2ccc(OC(=O)c3cc4ccccc4o3)cc2)cc1 | 9 | 1 | 35 | -2
Cc1cc(NC(=O)/C=C/c2ccccc2Cl)n(-c2nc3ccccc3[nH]2)n1 | 58* | 0.2 | 74* | 76*
Fc1cccc(/C=N/Nc2nncc3ccccc23)c1 | x | x | 84* | x
Cc1nc2c(-c3ccc(F)cc3)cnn2c(N)c1-c1ccc(F)cc1 | x | x | 53* | x
C/C(=N\NC(=O)c1ccccn1)c1ccc(Cl)cc1 | 27 | x | 61* | x
CCOC(=O)Cn1c(O)c(N=NC(=O)OC)c2ccccc21 | -5 | x | -1 | x
CC(=O)NC(c1ccc(Cl)cc1)c1ccc2cccnc2c1O (configuration not stated) | x | x | 23 | x
COc1ccc(S(=O)(=O)Nc2ccc3c(c2)C(=O)N([C@H](C)CO)C[C@H](C)[C@@H](CN(C)C(=O)NC2CCCCC2)O3)cc1 | x | x | -16 | x
Cc1cc(/C=N/NC(=O)c2ccccc2F)c(C)n1-c1ccccc1 | 22 | 0.2 | 31 | 75*
CCOc1cccc2c1OC(c1cc(OC)c(OC)c(OC)c1)N1N=C(c3ccc(C)o3)CC21 (configuration not stated) | 13 | 0.5 | 7 | 52*
O=c1[nH]c2ccccc2nc1/C=C/c1ccc(F)cc1 | 17 | 0.3 | 53* | 68*
Cc1ccc(NC2=C(Cl)C(=O)c3ccccc3C2=O)cc1 | 22 | 0.9 | 48 | 5
CCCCCCc1cc2cc(C(=O)Nc3ccc(OC)cc3)c(=O)oc2cc1O | 22 | 1.1 | 51* | -5
COc1cc(NC(=O)c2c(F)c(F)c(F)c(F)c2F)c(OC)cc1Cl | 6 | 1.1 | 76* | -7
NC(=O)C1(N2CCCCC2)CCN(C(=S)Nc2cc(F)cc(F)c2)CC1 | 2 | 1 | -5 | 0
O=C(COC(=O)c1ccccc1[N+](=O)[O-])c1ccc(C2CCCCC2)cc1 | 25 | 0.2 | 4 | 80*
CC(C)c1ccc(/C=N/NC(=O)c2c(Cl)cnn2C)cc1 | 42 | 0.1 | 83* | 93*
CCOc1ccc(NC(=O)Nc2cccs2)cc1 | 46 | 0.2 | 51* | 83*
CCC(=O)N1CCC1(C)C(=O)Nc1ccc2nc(C)ccc2c1 (configuration not stated) | x | x | 14 | x
Cc1cccc(NC(=S)NNC(=O)c2csc(C)c2)c1 | 16 | 0.4 | 16 | 57*
SMILES | PPC-1+TRAIL kill | FLuc act counter | TRAIL sens C8 | FLuc inh counter
O=C(CSc1ncnc2ccccc12)c1cccs1 | 2 | 0.3 | 3 | 70*
COc1ccc(S(=O)(=O)N2CCN(C(=O)c3ccc(=O)[nH]n3)CC2)cc1OC | x | x | -7 | x
NC(=O)/C=C/C(=O)Nc1ccc(Cl)cc1 | 13 | 1 | -4 | -3
COc1ccc(NS(=O)(=O)c2ccc(N/N=C(\C)c3ccncc3)c([N+](=O)[O-])c2)cc1 | 54* | 1 | 31 | 1
O=C(O)c1ccc(NC2=C/C(=N/S(=O)(=O)c3ccccc3)c3ccccc3C2=O)cc1 | 30 | 0.9 | 38 | 11
CCOc1ccc(/C=C/C(=O)Nc2cccc(C(C)=O)c2)cc1 | 21 | 0.4 | 55* | 64*
CCOC(=O)C1CCCN(C(=O)/C=C/c2ccc(Cl)cc2)C1 (configuration not stated) | 7 | 1 | 5 | -3
